Results collected from several papers.

| test | test system | setting | pKa | Compound |
| --- | --- | --- | --- | --- |
| – | – | – | 8.1 | CC(C)(C)CCN1CC2C(CNC(=O)c3cc(Cl)cc(Cl)c3)C2C1 (stereo not shown) |
| – | aqueous buffer | – | 6.69 | COc1ccc(S(=O)(=O)N/N=C/c2cccc(C(=O)O)c2)cc1OC |
| – | – | – | 4.1 | C=CC(=O)N(C)CCOc1c(N)ncnc1-c1cc(F)cc(NC(=O)c2ccc(C3CC3)cc2F)c1C |
| – | – | – | 4.8 | Cc1cnc(N2CC3(CCOCC3)C2)c(C(=O)Nc2ccc(C(=O)N3CCc4cc(C(=O)Nc5c(C)cccc5F)sc4-c4ccccc43)cc2)c1 |
| – | – | – | 6.4 | CC#Cc1cncc(-c2ccc3c(c2)[C@@]2(N=C(C)C(N)=N2)[C@]2(CC[C@H](OC)CC2)C3)c1 |
| potentiometric | – | – | 8.95 | Cc1cc(Cl)cc(S(C)(=O)=O)c1NC(=O)c1cc(Br)nn1-c1ncccc1Cl |
| absorbance | aqueous buffer | pH 3.1 | 7.9 | O=C1c2c(O)cc(O)cc2O[C@H](c2cc(O)c(O)c(O)c2)[C@H]1O |
| – | – | – | 4 | CCn1c(C(=O)N(C2CC2)C2CC2)cc2c3c(ncn3C)c(Nc3cc(C)n(C)n3)nc21 |
| – | – | – | 4.24 | CS(=O)(=O)N1CCN(Cc2cc3nc(-c4cccc5[nH]ncc45)nc(N4CCOCC4)c3s2)CC1 |
| – | aqueous buffer | – | 6.86 | COC(=O)c1ccc(/C=N/NS(=O)(=O)c2ccc(OC)c(OC)c2)cc1 |
| – | – | – | ~4.2 | COc1cccc(C=CCC(=O)O)c1OC |
| – | – | – | 5.11 | COc1ccccc1Oc1c(NS(=O)(=O)c2ccc(C(C)(C)C)cc2)nc(-c2ncccn2)nc1OCCO |
| – | – | – | 6.31 | CC(C)CC(=O)N1CCC[C@H](COc2cccc3c2C(N)=NS(=O)(=O)N3)C1 |
